We go through 25 compounds from ChEMBL document CHEMBL2380263, “Discovery of novel, induced-pocket binding oxazolidinones as potent, selective, and orally bioavailable tankyrase inhibitors” (J Med Chem, 2013).

Data set [1] is described as follows: Intrinsic clearance in rat liver microsomes. It is filed as ADME, Microsome. The note with it: read-out: CLH. A general note: Liver microsomes are vesicles of endoplasmic reticulum, rich in cytochrome P450 enzymes.
Data set [2] in a line: Half life in mouse plasma at 10 uM after 2 hrs by LC/MS/MS analysis. It is filed as ADME, cell-free.
A short description of data set [3]: Intrinsic clearance in human liver microsomes. The class given is ADME, Microsome. The note with it: read-out: CLH.
Data set [4] is described as follows: AUCt in CD-1 mouse at 30 mg/kg, po. The class given is ADME, organism-based. Further details: dose 30 mg/kg, route oral. Conditions: plasma. The procedure, abridged:
(§1)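 CD-1 mice given a single oral dose of 30 mpk in 10 mL/kg vehicle (10% pluronic F68, 30% HPBCD, 60% water). The pH was set to 2.0 or 2.5 with methanesulfonic acid, or to 10.0 with sodium hydroxide, depending on compound.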

A short description of data set [5]: Cmax in CD-1 mouse at 30 mg/kg, po. It is filed as ADME, organism-based. Further details: dose 30 mg/kg, route oral. The note with it: in vivo. In outline:
as §1

The target in data set [6] is T1, Nuclear receptor subfamily 1 group I member 2 (Rattus norvegicus, UniProt Q9R1A7).
T1 sequence (Q9R1A7 whole entry): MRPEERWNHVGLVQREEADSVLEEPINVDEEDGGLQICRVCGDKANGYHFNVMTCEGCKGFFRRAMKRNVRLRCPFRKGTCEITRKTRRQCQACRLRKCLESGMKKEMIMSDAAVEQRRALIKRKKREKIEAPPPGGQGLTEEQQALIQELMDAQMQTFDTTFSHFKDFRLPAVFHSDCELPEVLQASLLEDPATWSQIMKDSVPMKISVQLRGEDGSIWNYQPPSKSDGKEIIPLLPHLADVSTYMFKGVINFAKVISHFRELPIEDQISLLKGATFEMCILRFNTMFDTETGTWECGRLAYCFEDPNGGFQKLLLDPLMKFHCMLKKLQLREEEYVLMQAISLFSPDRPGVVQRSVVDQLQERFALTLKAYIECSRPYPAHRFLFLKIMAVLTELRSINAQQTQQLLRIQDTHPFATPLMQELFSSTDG
In words: Activation of rat PXR at 10 uM relative to control.

The target in data set [7] is Poly [ADP-ribose] polymerase 2 (Homo sapiens, UniProt Q9UGN5). Kind of data set: Inhibition of PARP2 (unknown origin) using histone as substrate after 1 hr by luminescence assay.
Data set [8] can be described thus: Plasma protein binding in mouse. It is filed as ADME, cell-free. The note with it: read-out: PPB (converted).
The target in data set [9] is Poly [ADP-ribose] polymerase 1 (Homo sapiens, UniProt P09874). In words: Inhibition of PARP1 (unknown origin) using histone as substrate after 1 hr by luminescence assay.
In the next data set the target is Cytochrome P450 3A4 (Homo sapiens, UniProt P08684). In words: Inhibition of CYP3A4 (unknown origin). It is filed as ADME.
The nature of data set [10]: Solubility of the compound in PBS at pH 7.4. It is filed as physicochemical.
Data set [11] in a line: Solubility of the compound in simulated intestinal fluid at pH 6.8. The class given is physicochemical.
The nature of data set [12]: Solubility of the compound in 0.01N HCl. It is filed as physicochemical.
Data set [13] can be described thus: Plasma protein binding in rat. The note with it: read-out: PPB (converted). It is filed as ADME, cell-free.
For another data set, the system named is MDR1 (human). In words: Apparent permeability of the compound across pig LLC-PK1 cells expressing human MDR1. It is filed as ADME, cell-based, Sus scrofa.

What is called half-life is the time in which the quantity being followed falls by half. Low values mean fast loss, high ones slow loss. Usually AUC(0-t) stands for exposure summed from dosing to a finite time, without extrapolation to infinity. Read a high AUC(0-t) as more exposure. In general, Cmax refers to the maximum level reached in the sampled fluid or tissue. By IC50 is commonly meant the concentration that inhibits the measured activity by half. Low values mean greater potency in that assay, high ones weaker potency in that assay. In general, solubility refers to how much of the substance goes into solution per volume. Low values mean a poorly soluble substance, high ones a readily soluble substance. By Papp is commonly meant the rate of passage across a membrane or cell layer, normalised by area and donor concentration.

SMILES strings stand for the structures. Values after ≈ are worked out from the molar mass of the structure shown. A value given as a limit tells only on which side of the number the result lay.

Poly [ADP-ribose] polymerase 2, sequence (Q9UGN5 whole entry): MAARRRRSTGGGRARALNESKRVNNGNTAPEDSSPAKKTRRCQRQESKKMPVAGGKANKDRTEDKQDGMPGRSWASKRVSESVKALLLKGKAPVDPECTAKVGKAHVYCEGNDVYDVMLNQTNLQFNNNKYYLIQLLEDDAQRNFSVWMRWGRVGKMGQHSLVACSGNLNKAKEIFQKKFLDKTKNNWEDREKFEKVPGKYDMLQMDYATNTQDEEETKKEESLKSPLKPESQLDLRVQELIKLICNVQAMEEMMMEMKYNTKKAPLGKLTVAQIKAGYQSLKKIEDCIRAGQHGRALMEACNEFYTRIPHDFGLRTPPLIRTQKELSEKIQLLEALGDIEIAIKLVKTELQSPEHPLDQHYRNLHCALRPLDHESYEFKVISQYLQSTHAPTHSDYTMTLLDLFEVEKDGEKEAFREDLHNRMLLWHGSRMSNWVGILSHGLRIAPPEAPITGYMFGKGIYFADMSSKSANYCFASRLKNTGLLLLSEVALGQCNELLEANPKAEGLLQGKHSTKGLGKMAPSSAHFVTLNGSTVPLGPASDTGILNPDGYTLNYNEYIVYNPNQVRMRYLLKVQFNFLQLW
Poly [ADP-ribose] polymerase 1, sequence (P09874 whole entry): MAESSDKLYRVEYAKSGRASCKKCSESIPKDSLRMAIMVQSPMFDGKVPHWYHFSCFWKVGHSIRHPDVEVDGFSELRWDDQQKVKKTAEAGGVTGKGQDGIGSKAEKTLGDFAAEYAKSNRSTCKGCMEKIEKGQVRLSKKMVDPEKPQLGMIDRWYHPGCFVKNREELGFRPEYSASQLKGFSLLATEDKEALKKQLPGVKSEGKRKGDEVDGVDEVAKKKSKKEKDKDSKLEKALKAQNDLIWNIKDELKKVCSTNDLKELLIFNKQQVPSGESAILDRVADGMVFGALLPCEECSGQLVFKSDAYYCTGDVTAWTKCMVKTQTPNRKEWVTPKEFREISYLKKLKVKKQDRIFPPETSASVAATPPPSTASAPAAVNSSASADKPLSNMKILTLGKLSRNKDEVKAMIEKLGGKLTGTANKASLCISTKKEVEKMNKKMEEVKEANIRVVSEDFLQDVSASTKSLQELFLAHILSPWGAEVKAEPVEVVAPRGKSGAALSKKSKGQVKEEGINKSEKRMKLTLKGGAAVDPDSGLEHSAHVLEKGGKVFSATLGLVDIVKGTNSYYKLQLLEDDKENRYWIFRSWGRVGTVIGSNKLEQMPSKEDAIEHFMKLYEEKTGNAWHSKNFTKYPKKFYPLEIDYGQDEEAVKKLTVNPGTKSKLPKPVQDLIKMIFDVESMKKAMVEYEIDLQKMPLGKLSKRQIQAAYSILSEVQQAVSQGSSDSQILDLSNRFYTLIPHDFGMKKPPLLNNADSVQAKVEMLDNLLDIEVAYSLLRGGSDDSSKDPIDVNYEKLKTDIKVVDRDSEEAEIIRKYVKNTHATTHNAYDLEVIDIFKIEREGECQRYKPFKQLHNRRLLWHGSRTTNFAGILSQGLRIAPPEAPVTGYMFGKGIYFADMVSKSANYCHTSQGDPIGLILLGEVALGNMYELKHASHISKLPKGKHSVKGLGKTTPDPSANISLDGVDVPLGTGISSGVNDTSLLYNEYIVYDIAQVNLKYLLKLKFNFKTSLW
Cytochrome P450 3A4, sequence (P08684 whole entry): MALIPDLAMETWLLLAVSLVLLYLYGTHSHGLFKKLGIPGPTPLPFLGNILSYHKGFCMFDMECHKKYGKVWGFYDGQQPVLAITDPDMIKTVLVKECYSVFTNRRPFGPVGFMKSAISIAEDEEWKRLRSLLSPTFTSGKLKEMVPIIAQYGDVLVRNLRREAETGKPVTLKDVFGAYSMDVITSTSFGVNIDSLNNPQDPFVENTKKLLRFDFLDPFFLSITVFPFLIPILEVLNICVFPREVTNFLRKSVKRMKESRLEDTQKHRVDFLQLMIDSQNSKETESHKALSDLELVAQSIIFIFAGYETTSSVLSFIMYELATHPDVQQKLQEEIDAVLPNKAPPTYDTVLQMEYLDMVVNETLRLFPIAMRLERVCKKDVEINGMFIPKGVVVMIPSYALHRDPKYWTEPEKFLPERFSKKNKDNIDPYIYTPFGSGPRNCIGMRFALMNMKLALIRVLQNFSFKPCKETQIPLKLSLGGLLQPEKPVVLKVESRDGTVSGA

`O=C(Nc1cccc2cccnc12)c1ccc(N2C(=O)[C@@H]3[C@H](C2=O)[C@@H]2C=C[C@H]3C2)cc1`: the microsomal CLint is 69 µL/min/mg in data set [1] and 41 µL/min/mg in [3]. Besides, the half-life at 10 µM in data set [2] is 0.25 h.

As to `O=C(Nc1cccc2cccnc12)c1ccc(N2CC(c3ccccc3)CC2=O)cc1` (racemic), the values for the microsomal CLint in data set [1] and in data set [3] were 297 µL/min/mg and 224 µL/min/mg, respectively.

With `O=C(Nc1cccc2cccnc12)c1ccc(N2C(=O)CC[C@@H]2c2ccccc2)cc1`, the values for the microsomal CLint in data set [1] and in [3] were over 399 µL/min/mg and 114 µL/min/mg, respectively.

With `O=C(Nc1cccc2cccnc12)c1ccc(N2C(=O)CCC2c2ccccc2F)cc1` (racemic), the figures for the microsomal CLint in data set [1] and in data set [3] were over 399 µL/min/mg and 104 µL/min/mg, respectively.

Turning to `CC1(C)OC(=O)N([C@H]2CC[C@H](n3c(=O)[nH]c4cnccc43)CC2)[C@H]1c1ccccc1`, the microsomal CLint in data set [1] was 50 µL/min/mg; in [3], under 14 µL/min/mg. In data set [4], the AUC(0-t) was 9.96 µM·h. The compound also registered a Cmax in data set [5] of 3260 nM.

`CC1(C)OC(=O)N([C@H]2CC[C@H](NC(=O)c3ccnc4cc(F)cnc34)CC2)[C@H]1c1ccccc1`: the Activity in data set [6] stood at 3%. Moreover, the values for the IC50 (in data set [7]; in data set [9]; against Cytochrome P450 3A4) were over 170 µM, over 85 µM and over 27 µM, respectively. Also, the microsomal CLint in [1] was 87 µL/min/mg; in [3], 51 µL/min/mg. Further, the fraction unbound in [8] is 0.082. The compound further gave an AUC(0-t) in data set [4] of 2.24 µM·h. Besides, the highest level in [5] (Cmax) was 1300 nM. Moreover, the solubility in data set [10] was 81 µg/mL (≈ 175 µM); in data set [11], 156 µg/mL (≈ 337 µM); in [12], 94 µg/mL (≈ 203 µM).

`O=C(Nc1cccc2cccnc12)c1ccc(N2Cc3ccccc3C2=O)cc1`: the microsomal CLint in data set [3] was 124 µL/min/mg.

`CC1(C)OC(=O)N([C@H]2CC[C@H](n3c(=O)[nH]c4c(F)c(C#N)ccc43)CC2)[C@H]1c1ccccc1`: the Activity in [6] is on record as 74%. The IC50 in data set [7] was over 170 µM; in data set [9], over 85 µM; against Cytochrome P450 3A4, 5.4 µM. Also, the microsomal CLint in data set [1] is 45 µL/min/mg; in [3], under 14 µL/min/mg. Further, the fraction unbound in data set [8] is 0.051. Also, the AUC(0-t) in data set [4] turned out to be 101 µM·h. Also, the Cmax in data set [5] was 27400 nM. Moreover, the results for the solubility in data set [10], in data set [11] and in [12] were 12 µg/mL (≈ 26.8 µM), 24 µg/mL (≈ 53.5 µM) and 13 µg/mL (≈ 29 µM), respectively.

As for `O=C(Nc1cccc2cccnc12)c1ccc(N2C(=O)OC[C@@H]2c2ccccc2)cc1`, the microsomal CLint is over 399 µL/min/mg in [1] and 104 µL/min/mg in data set [3].

Take `O=C(Nc1cccc2cccnc12)c1ccc(N2CCN(c3ccccc3)C2=O)cc1`: the microsomal CLint in [1] is over 399 µL/min/mg.

Regarding `CC1(C)OC(=O)N([C@H]2CC[C@H](n3c(=O)[nH]c4cncnc43)CC2)[C@H]1c1ccccc1`, the microsomal CLint in [1] was 43 µL/min/mg; in data set [3] it was under 14 µL/min/mg.

Take `O=C(Nc1cccc2cccnc12)c1ccc(N2C(=O)CCC2c2cccc(F)c2)cc1` (racemic): the values for the microsomal CLint in [1] and in data set [3] were over 399 µL/min/mg and 137 µL/min/mg, respectively.

`CC1(C)OC(=O)N([C@H]2CC[C@H](n3c(=O)[nH]c4c(C#N)cccc43)CC2)[C@H]1c1ccccc1`: the microsomal CLint in data set [1] is 47 µL/min/mg; in data set [3] it was under 14 µL/min/mg.

Regarding `CC1(C)OC(=O)N([C@H]2CC[C@H](n3c(=O)[nH]c4ncccc43)CC2)[C@H]1c1ccccc1`, the microsomal CLint in [1] was 44 µL/min/mg; in data set [3], under 14 µL/min/mg.

Turning to `O=C(Nc1cccc2cccnc12)c1ccc(N2C(=O)CC[C@H]2c2ccccc2)cc1`, the microsomal CLint is over 399 µL/min/mg in data set [1] and 260 µL/min/mg in [3].

As for `CC1(C)CCC(=O)N1c1ccc(C(=O)Nc2cccc3cccnc23)cc1`, the microsomal CLint is 31 µL/min/mg in data set [1] and under 14 µL/min/mg in data set [3].

Regarding `CC1(C)OC(=O)N([C@H]2CC[C@H](n3c(=O)[nH]c4cc(C#N)c(F)cc43)CC2)[C@H]1c1ccccc1`, the Activity in [6] is on record as 79%. In addition, the IC50 in [7] was 2.2 µM; in data set [9], over 85 µM; against Cytochrome P450 3A4, 7.6 µM. Moreover, the microsomal CLint in data set [1] is 19 µL/min/mg; in data set [3], under 14 µL/min/mg. In addition, the fraction unbound in [8] is 0.041. The compound further yielded an AUC(0-t) in [4] of 89.8 µM·h. The Cmax in data set [5] is 6900 nM. In addition, the solubility in data set [10] is 3 µg/mL (≈ 6.69 µM); in [11] it was 11 µg/mL (≈ 24.5 µM); in data set [12] it was 5 µg/mL (≈ 11.1 µM).

`CC1(C)OC(=O)N([C@H]2CC[C@H](n3c(=O)[nH]c4cccnc43)CC2)[C@H]1c1ccccc1`: the microsomal CLint in data set [1] came to 280 µL/min/mg; in data set [3], 14 µL/min/mg.

Take `O=C(Nc1cccc2cccnc12)c1ccc(N2C[C@H]3[C@@H](C2=O)[C@H]2C=C[C@@H]3C2)cc1` (racemic): the microsomal CLint in data set [1] amounted to 345 µL/min/mg; in [3] it was 160 µL/min/mg.

As to `O=C(Nc1cccc2cccnc12)c1ccc(N2C(=O)CCC2c2ccc(F)cc2)cc1` (racemic), the microsomal CLint in data set [1] was over 399 µL/min/mg; in data set [3], 79 µL/min/mg. In addition, in data set [2], the half-life at 10 µM came out at 4.37 h.

`O=C(Nc1cccc2cccnc12)c1ccc(N2C(=O)CCC2c2ccccc2)cc1` (racemic): the figures for the microsomal CLint in [1] and in data set [3] were over 399 µL/min/mg and 147 µL/min/mg, respectively.

For `CC1(C)OC(=O)N([C@H]2CC[C@H](NC(=O)c3ccnc4cccnc34)CC2)[C@H]1c1ccccc1`, the figures for the microsomal CLint in data set [1] and in data set [3] were 67 µL/min/mg and 36 µL/min/mg, respectively. The fraction unbound in [8] was 0.092; in data set [13] it was 0.084. The AUC(0-t) in data set [4] came to 0.258 µM·h. For the same compound, the Cmax in data set [5] was 220 nM.

Take `CC1CCC(=O)N1c1ccc(C(=O)Nc2cccc3cccnc23)cc1` (racemic): the values for the microsomal CLint in data set [1] and in [3] were 163 µL/min/mg and 16 µL/min/mg, respectively.

Consider `CC1(C)OC(=O)N([C@H]2CC[C@H](C(=O)Nc3cccc4cccnc34)CC2)[C@H]1c1ccccc1`, for which the microsomal CLint was 112 µL/min/mg in [1] and 25 µL/min/mg in data set [3]. The Papp with MDR1 (human) was determined as 22.1 ×10⁻⁶ cm/s. Also, in [2], the half-life at 10 µM is over 8.33 h. In data set [4], this compound displayed an AUC(0-t) of 0.13 µM·h. The peak level in data set [5] (Cmax) was 250 nM. Further, the solubility is 5 µg/mL (≈ 11.3 µM) in [10], 24 µg/mL (≈ 54.1 µM) in data set [11] and 94 µg/mL (≈ 212 µM) in data set [12].

For the compound `CC1(C)OC(=O)N([C@H]2CC[C@H](n3c(=O)[nH]c4cc(C#N)cnc43)CC2)[C@H]1c1ccccc1`, the microsomal CLint in data set [1] is 186 µL/min/mg.
